Source: ChEMBL document CHEMBL5137074 (J Med Chem, 2022)

Assays:
Wee1-like protein kinase = Wee1-like protein kinase (Homo sapiens, UniProt P30291); experiment: Inhibition of WEE1 (unknown origin)
[1] = target: T1, Membrane-associated tyrosine- and threonine-specific cdc2-inhibitory kinase (Homo sapiens, UniProt Q99640)
T1 sequence (Q99640 whole entry): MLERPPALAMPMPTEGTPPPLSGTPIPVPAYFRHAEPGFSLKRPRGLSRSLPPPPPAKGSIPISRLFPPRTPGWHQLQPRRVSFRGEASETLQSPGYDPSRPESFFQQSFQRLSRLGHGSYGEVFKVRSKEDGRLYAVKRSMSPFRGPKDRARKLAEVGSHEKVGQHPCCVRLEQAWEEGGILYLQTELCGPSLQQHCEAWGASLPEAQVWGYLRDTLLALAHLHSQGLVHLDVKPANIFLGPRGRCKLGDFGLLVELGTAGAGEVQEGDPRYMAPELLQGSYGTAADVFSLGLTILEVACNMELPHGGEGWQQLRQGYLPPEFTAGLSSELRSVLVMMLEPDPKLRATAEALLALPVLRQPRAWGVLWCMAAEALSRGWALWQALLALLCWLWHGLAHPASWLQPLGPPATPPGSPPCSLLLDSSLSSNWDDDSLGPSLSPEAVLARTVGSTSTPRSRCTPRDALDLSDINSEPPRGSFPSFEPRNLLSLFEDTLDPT

Ephrin type-B receptor 3 = target: T2, Ephrin type-B receptor 3 (Homo sapiens, UniProt P54753); experiment: Inhibition of full length Nano-luc fused EPHB3 in human HEK-293T cells incubated for 2 hrs by cell based NanoBRET target engagement assay
T2 sequence (P54753 whole entry): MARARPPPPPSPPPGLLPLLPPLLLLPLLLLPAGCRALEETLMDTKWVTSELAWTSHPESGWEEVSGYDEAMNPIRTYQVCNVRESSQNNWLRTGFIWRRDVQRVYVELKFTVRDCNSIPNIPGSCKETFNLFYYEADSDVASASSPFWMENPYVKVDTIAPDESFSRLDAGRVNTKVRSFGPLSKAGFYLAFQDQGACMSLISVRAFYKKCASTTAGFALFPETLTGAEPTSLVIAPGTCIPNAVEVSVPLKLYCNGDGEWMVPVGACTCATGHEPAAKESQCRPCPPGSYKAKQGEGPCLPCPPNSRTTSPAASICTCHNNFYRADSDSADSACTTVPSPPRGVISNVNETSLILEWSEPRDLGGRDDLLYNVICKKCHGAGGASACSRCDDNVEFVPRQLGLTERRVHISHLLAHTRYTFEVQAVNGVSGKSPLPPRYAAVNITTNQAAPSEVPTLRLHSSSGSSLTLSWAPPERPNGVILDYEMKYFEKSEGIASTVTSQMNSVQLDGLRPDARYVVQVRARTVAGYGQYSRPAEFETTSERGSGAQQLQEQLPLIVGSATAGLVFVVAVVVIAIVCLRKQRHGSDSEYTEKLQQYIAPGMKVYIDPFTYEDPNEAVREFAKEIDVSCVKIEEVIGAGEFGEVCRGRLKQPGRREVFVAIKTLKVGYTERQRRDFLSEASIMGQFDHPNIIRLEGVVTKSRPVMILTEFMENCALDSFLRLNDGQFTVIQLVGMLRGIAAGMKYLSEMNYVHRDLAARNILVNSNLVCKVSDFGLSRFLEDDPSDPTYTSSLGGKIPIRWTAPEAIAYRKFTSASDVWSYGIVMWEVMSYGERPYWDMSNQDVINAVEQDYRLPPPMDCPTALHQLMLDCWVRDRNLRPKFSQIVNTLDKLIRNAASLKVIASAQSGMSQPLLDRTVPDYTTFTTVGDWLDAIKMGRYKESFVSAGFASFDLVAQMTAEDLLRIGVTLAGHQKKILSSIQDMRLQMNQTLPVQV
Summary of the method: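 HEK293T cells transiently transfected with the NanoLuc–kinase fusion vector plus carrier DNA and left overnight at 37 °C/5% CO2. Cells were resuspended in phenol red-free Opti-MEM at 17000 cells/well with the tracer. They were then exposed to compound for 2 h at 37 °C, and substrate/inhibitor mix was added. Acceptor (610 nm) and donor (450 nm) emissions were read.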

[2] = rat, in vivo, po, 5 mg/kg, 24 h
Cytochrome P450 2D6 = Cytochrome P450 2D6 (Homo sapiens, UniProt P10635); experiment: Inhibition of CYP2D6 (unknown origin)
Cytochrome P450 2D6, sequence (P10635 whole entry): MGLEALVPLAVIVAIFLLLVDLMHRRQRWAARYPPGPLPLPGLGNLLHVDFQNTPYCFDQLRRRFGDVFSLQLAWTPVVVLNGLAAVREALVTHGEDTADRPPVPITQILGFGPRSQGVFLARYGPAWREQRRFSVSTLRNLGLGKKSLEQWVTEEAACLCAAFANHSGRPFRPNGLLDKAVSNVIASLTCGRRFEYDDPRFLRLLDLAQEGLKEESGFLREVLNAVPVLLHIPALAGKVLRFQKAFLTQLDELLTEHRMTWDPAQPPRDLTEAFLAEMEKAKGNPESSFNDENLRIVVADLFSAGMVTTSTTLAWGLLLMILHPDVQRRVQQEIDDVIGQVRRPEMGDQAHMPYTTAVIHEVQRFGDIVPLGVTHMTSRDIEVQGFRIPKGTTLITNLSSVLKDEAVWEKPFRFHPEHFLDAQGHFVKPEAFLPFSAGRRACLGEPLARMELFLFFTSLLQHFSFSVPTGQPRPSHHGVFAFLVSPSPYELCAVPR

[3] = Apparent permeability across apical to basolateral side in human Caco-2 cells
[4] = Oral bioavailability in Cynomolgous monkey at 1 mg/kg measured upto 24 hrs by reversed phase LCMS analysis; assay type: ADME, organism-based, Macaca fascicularis; conditions: cynomolgus monkey, in vivo
Cytochrome P450 3A4 [5] = target: T3, Cytochrome P450 3A4 (Homo sapiens, UniProt P08684); experiment: Inhibition of CYP3A4 (unknown origin)
T3 sequence (P08684 whole entry): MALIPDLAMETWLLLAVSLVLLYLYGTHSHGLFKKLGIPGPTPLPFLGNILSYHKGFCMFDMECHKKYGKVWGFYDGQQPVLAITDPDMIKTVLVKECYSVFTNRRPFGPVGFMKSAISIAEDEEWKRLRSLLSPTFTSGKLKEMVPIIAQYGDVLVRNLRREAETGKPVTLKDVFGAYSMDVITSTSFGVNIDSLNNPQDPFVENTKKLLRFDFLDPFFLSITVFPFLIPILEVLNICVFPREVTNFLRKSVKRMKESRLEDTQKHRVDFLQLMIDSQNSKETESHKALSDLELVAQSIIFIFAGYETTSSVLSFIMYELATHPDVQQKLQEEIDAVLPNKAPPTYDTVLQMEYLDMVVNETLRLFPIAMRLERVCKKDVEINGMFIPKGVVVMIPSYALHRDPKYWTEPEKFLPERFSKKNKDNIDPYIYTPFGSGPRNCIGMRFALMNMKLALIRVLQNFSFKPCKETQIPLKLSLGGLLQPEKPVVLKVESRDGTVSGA

Cytochrome P450 3A4 [6] = target: T3, Cytochrome P450 3A4; experiment: Induction of CYP3A4 in human hepatocytes at 3 uM relative to rifampicin; assay type: ADME, cell-based, Hepatocyte
Summary of the method: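 Single-donor human hepatocytes exposed at 3 μM. CYP3A4 induction expressed as % of the 10 μM rifampicin positive control.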

[7] = Plasma protein binding in human at 1 uM; assay type: ADME, cell-free
Summary of the method: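 Plasma protein binding measured at 1 μM compound in human plasma, with rat plasma run alongside.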

[8] = rat, in vivo, iv, 1 mg/kg, 24 h
[9] = Plasma protein binding in rat at 1 uM
Cytochrome P450 2C9 = Cytochrome P450 2C9 (Homo sapiens, UniProt P11712); experiment: Inhibition of CYP2C9 (unknown origin)
Cytochrome P450 2C9, sequence (P11712 whole entry): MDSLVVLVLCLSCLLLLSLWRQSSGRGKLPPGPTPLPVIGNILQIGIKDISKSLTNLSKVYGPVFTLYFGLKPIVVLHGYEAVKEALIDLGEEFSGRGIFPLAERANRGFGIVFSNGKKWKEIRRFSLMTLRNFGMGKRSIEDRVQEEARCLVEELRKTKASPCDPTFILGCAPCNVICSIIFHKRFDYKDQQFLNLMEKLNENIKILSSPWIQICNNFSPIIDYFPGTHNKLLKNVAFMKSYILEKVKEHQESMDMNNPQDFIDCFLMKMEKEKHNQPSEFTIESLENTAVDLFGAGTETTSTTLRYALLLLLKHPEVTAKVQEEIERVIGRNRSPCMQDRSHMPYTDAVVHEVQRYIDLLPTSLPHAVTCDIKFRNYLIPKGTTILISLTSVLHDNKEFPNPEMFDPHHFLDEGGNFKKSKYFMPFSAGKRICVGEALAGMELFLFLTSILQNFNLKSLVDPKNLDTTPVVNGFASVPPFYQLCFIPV

[10] = Metabolic stability in human hepatocytes assessed as intrinsic clearance measured per 10^6 cells
[11] = Oral bioavailability in Beagle dog at 1 mg/kg measured upto 24 hrs by reversed phase LCMS analysis; assay type: ADME, organism-based, Canis lupus familiaris; conditions: in vivo
[12] = Oral bioavailability in CD-1 mouse at 2.5 to 5 mg/kg measured upto 24 hrs by HPLC-LCMS analysis; assay type: ADME, organism-based; conditions: in vivo, dose 2.5-5 mg/kg
Summary of the method: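 Female CD1 mice (20–30 g) dosed IV at 1 mg/kg as a solution. Oral dosing at 2.5 or 5 mg/kg as a suspension in 0.5% methyl cellulose. […] Non-compartmental analysis.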

OVCAR-3 [13] = experiment: Antitumor activity against human OVCAR-3 cells xenografted in SCID/Beige mouse assessed as time over EC90 concentration at 15 ppm incorporated with chow diet; assay type: functional
Summary of the method: (§1)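 OVCAR3-bearing SCID-beige mice were fed drug-formulated chow. Whole blood was sampled at 6:30am and 4:30pm on days 2, 5 and 22 and quantified by LC-MS/MS. Blood levels were converted to free plasma levels using blood/plasma ratio 1.2 and CD-1 plasma fu 0.185. […] Time over EC90 was referenced to the tumour pCDK1(Thr14) EC90.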

[14] = Toxicity in SCID/Beige mouse xenografted with OVCAR-3 cells assessed as change in body weight at 300 ppm measured upto 21 days; assay type: cell-based; conditions: in vivo, 504 h, time < 21 day
Summary of the method: (§2)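 OVCAR3 flank xenografts in female SCID-beige mice (n=8) given drug-formulated chow for 21 days after blank-chow acclimatization. Individual body weight change relative to day 0 = (BWlast−BWday0)/BWday0 ×100. Food consumption was also monitored as two-day mean chow intake.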

OVCAR-3 [15] = experiment: Antitumor activity against human OVCAR-3 cells xenografted in SCID/Beige mouse assessed as reduction in tumor growth measured upto 20 days by digital caliper method; assay type: functional, cell-based; conditions: dose 15-300 ppm, time <= 21.0 day, DDE = dose-dependent effect, in the assay text read “upto 21 days” for “upto 20 days”
Summary of the method: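 Female SCID-beige mice (5–7 weeks) were implanted in the right flank with 5×10^6 OVCAR3 cells in 1:1 matrigel:media. At 100–150 mm3 they were randomised (n=8/group) and acclimatised to blank chow for 3–5 days. They then received drug-formulated chow at 15, 50 or 300 ppm for 21 days. Tumours were measured by caliper, with volume = 0.52×L×W2. TGI was calculated from group means at day 0 and the last day versus vehicle.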

[16] = target: Voltage-gated inwardly rectifying potassium channel KCNH2 (Homo sapiens, UniProt Q12809); experiment: Inhibition of human ERG by patch-clamp assay; assay type: toxicity
Voltage-gated inwardly rectifying potassium channel KCNH2, sequence (Q12809 whole entry): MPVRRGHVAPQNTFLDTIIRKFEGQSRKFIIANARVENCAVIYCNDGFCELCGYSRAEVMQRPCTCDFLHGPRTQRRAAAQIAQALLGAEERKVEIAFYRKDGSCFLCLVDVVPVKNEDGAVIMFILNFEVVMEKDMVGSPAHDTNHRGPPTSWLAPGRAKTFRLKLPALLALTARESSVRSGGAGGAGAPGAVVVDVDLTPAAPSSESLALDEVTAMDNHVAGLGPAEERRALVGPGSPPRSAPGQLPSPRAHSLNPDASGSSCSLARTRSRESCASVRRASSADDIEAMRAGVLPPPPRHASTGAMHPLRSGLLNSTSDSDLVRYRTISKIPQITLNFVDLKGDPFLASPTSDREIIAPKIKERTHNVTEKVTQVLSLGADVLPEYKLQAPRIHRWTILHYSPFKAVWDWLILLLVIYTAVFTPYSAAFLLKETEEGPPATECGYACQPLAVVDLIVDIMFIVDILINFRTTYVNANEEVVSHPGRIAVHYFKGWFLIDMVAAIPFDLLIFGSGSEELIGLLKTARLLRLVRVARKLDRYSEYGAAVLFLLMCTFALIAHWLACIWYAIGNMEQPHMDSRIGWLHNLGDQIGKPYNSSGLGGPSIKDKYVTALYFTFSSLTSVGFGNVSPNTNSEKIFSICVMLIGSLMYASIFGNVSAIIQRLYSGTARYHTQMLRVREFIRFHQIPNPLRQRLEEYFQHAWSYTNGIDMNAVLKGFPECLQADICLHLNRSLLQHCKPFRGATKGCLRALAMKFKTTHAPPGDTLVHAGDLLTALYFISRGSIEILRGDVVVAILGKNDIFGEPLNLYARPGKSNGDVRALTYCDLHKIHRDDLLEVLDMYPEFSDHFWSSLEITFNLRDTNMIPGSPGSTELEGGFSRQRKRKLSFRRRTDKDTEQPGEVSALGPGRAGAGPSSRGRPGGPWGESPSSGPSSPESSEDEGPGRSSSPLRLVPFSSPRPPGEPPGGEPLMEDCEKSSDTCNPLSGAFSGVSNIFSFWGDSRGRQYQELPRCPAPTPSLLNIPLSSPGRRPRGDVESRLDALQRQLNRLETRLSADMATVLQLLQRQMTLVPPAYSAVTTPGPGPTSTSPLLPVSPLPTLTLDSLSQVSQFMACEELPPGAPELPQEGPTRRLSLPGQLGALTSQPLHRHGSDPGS

[17] = Toxicity in SCID/Beige mouse xenografted with OVCAR-3 cells assessed as tolerated dose at 300 ppm measured upto 21 days; assay type: cell-based; conditions: in vivo, 504 h, time < 21 day; summary of the method: as §2
[18] = In vivo inhibition of PKMYT1 in SCID/Beige mouse xenografted with human OVCAR-3 cells assessed as inhibition of CDK1 phosphorylation measured upto 10 hrs post oral dose by ELISA method; assay type: functional
Summary of the method: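 OVCAR3 tumours were collected 2, 6 and 10 h after oral BID dosing (n=4/group/time point). They were homogenised in Tris lysis buffer with protease and phosphatase inhibitors. pCDK1(Thr14) was measured by sandwich ELISA with an anti-CDK1 capture antibody, an anti-CDK1-pT14 detector and an anti-rabbit HRP secondary, read at 450 nm. Signal was expressed relative to vehicle, and the free-plasma EC50 was derived by non-linear dose-response fitting.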

[19] = Stability in SCID/Beige mouse plasma assessed as unbound compound at 50 to 300 ppm simulated dose incorporated with chow diet measured on 22 day; assay type: ADME; conditions: in vivo, po, dose 50-300 ppm; summary of the method: as §1
[20] = Toxicity in SCID/Beige mouse xenografted with OVCAR-3 cells assessed as reduction in food consumption at 15 to 300 ppm incorporated with chow diet measured upto 21 days; assay type: cell-based; conditions: in vivo, po, 504 h, dose 15-300 ppm, time < 21 day
Summary of the method: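 The drug was dissolved in acetone and mixed into rodent meal at 300 ppm, then diluted with untreated feed to lower levels. Xenografted SCID-beige mice were acclimatised to blank chow, then fed 15, 50 or 300 ppm chow for 21 days. The two-day mean chow consumption was compared with mice on blank chow.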

[21] = Unbound Cmax in SCID/Beige mouse xenografted with OVCAR-3 cells at 50 ppm incorporated with chow diet; assay type: ADME; conditions: po; summary of the method: as §1

Wee1-like protein kinase, sequence (P30291 whole entry): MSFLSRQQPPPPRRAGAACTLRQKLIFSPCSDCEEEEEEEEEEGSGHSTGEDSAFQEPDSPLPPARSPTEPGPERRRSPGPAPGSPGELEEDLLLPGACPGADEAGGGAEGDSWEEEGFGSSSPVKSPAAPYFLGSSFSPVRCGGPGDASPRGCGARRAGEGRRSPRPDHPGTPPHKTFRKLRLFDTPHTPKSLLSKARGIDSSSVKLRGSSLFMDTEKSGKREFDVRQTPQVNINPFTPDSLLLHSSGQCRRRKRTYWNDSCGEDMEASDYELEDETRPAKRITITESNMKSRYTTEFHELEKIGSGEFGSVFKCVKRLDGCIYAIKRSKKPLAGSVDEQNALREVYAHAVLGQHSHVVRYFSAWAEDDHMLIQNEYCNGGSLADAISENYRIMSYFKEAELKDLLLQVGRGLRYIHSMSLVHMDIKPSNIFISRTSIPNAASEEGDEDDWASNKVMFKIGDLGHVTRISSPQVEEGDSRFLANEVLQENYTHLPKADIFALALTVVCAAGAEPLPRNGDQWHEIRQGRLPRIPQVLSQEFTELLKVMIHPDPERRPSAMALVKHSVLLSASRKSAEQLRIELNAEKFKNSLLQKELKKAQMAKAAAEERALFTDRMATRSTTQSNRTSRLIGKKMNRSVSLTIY

**Q.** Which IC50 (Wee1-like protein kinase) does the source give for `Cc1ccc(O)c(C)c1-n1c(N)c(C(N)=O)c2nc3ccccc3nc21` here?
**A.** 580 nM

**Q.** Which IC50 [1] does the source give for `Cc1ccc(O)c(C)c1-n1c(N)c(C(N)=O)c2nc3cccc(C4=CCCC4)c3nc21` here?
**A.** < 0.003 µM

**Q.** With `Cc1ccc(Cl)c(C)c1-n1c(N)c(C(N)=O)c2nc3ccccc3nc21` as the compound, how does the IC50 [1] read?
**A.** > 20 µM

**Q.** Which IC50 [1] does the source give for `NC(=O)c1c(N)n(-c2cccc3[nH]ccc23)c2nc3ccccc3nc12` here?
**A.** > 20 µM

**Q.** Which IC50 (Wee1-like protein kinase) does the source give for `Cc1ccc(O)c(Cl)c1-n1c(N)c(C(N)=O)c2nc3ccccc3nc21` here?
**A.** 940 nM

**Q.** What about the IC50 (Ephrin type-B receptor 3) of the same compound?
**A.** 7 nM

**Q.** With `Cc1ccc(N)cc1-n1c(N)c(C(N)=O)c2nc3ccccc3nc21` as the compound, how does the IC50 [1] read?
**A.** > 20 µM

**Q.** For `Cc1ccc(O)c(C)c1-n1c(N)c(C(N)=O)c2cc(Cl)cnc21`, which F [2] is on record?
**A.** 37%

**Q.** What about the IC50 (Cytochrome P450 2D6) of the same compound?
**A.** > 30 µM

**Q.** What about the Papp [3] of the same compound?
**A.** 18.3 10^-6 cm/s

**Q.** What about the F [4] of the same compound?
**A.** 32%

**Q.** What about the IC50 (Cytochrome P450 3A4 [5]) of the same compound?
**A.** > 30 µM

**Q.** What about the Activity (Cytochrome P450 3A4 [6]) of the same compound?
**A.** 26.7%

**Q.** And the PPB [7]?
**A.** 89.6%

**Q.** What about the CL free [8] of the same compound?
**A.** 215 mL/min/kg

**Q.** And the PPB [9]?
**A.** 88.1%

**Q.** What about the IC50 (Cytochrome P450 2C9) of the same compound?
**A.** 26 µM

**Q.** What about the hepatocyte CLint [10] of the same compound?
**A.** 4.5 µL/min/1e6 cells

**Q.** What about the F [11] of the same compound?
**A.** 33%

**Q.** What about the F [12] of the same compound?
**A.** 21%

**Q.** With `Cc1ccccc1-n1c(N)c(C(N)=O)c2nc3ccccc3nc21` as the compound, how does the IC50 [1] read?
**A.** > 20 µM

**Q.** For `NC(=O)c1c(N)n(-c2cccc3[nH]cnc23)c2nc3ccccc3nc12`, which IC50 [1] is on record?
**A.** > 20 µM

**Q.** What does the source list for `Cc1cc2c(C(N)=O)c(N)n(-c3c(C)ccc(O)c3C)c2nc1C` [LUNRESERTIB]?
**A.** Time (OVCAR-3 [13]): 0 h; Activity [14]: Non-Toxic; Activity (OVCAR-3 [15]): Dde; F ([2]; Sprague-Dawley): 48%; IC50 [16]: > 100 µM; IC50 (Cytochrome P450 2D6): > 30 µM; Papp [3]: 15.2 10^-6 cm/s; F [4]: 29%; Activity [17]: Non-Toxic; EC50 ([18]; Homo sapiens, OVCAR-3, 10 h): 0.2 nM; EC90 ([18]; route po, time <= 10 hrs): 11 nM; Stability [19]: Stable; Activity [20]: Non-Toxic; Activity (Cytochrome P450 3A4 [6]): 12.5%; IC50 (Cytochrome P450 2C9): > 30 µM; fCmax [21]: 15.5 nM; CLH [10]: 3.2 µL/min; F [12]: 37%

**Q.** With `NC(=O)c1c(N)n(-c2c(Cl)ccc(O)c2Cl)c2nc3ccccc3nc12` as the compound, how does the IC50 (Wee1-like protein kinase) read?
**A.** 220 nM

**Q.** For `NC(=O)c1c(N)n(-c2cccc3[nH]ncc23)c2nc3ccccc3nc12`, which IC50 (Wee1-like protein kinase) is on record?
**A.** 5200 nM

**Q.** What does the source list for `Cc1ccc(O)c(C)c1-n1c(N)c(C(N)=O)c2cc(Cl)c(C)nc21`?
**A.** F [2]: 24%; CL free [8]: 731 mL/min/kg; PPB [9]: 93.1%

**Q.** Which IC50 (Wee1-like protein kinase) does the source give for `Cc1c(O)cccc1-n1c(N)c(C(N)=O)c2nc3ccccc3nc21` here?
**A.** 2200 nM
